Screens (PubChem BioAssay)
FXIIa inh – factor XIIa (human) inhibition | P00748 | purified FXIIa, Boc-QGR-AMC fluorogenic substrate, 2 h | inhibition, % at 5 µM | hit rate 0.3% among 220,000 | AID 800; in the data active = inhibition above about 40%
FXIa inh – inhibitors of human coagulation factor XIa. purified FXIa, Boc-Glu-Ala-Arg-AMC fluorogenic substrate. inhibition, % at 5 µM. hit rate 0.14% among 220,000. P03951;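 active = inhibition of at least 40%; inactive = inhibition below 40%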;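 note: fluorescence of freed AMC excited at 355 nm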
Furin inhibitor – blocks human furin protease activity; hit rate 0.061% among 220,000; purified furin, fluorogenic substrate cleavage; AID 463115; inhibition, % at 20 µM or 30 µM; P09958; in the data active = inhibition above about 25%
hK5 inh – kallikrein 5 (human) inhibition; recombinant hK5, fluorogenic AMC substrate cleavage; inhibition, % at 5 µM; hit rate 0.59% among 210,000; AID 873;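 active = inhibition of 40% or more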
Target sequence (Q9Y337 67-293 limits assumed): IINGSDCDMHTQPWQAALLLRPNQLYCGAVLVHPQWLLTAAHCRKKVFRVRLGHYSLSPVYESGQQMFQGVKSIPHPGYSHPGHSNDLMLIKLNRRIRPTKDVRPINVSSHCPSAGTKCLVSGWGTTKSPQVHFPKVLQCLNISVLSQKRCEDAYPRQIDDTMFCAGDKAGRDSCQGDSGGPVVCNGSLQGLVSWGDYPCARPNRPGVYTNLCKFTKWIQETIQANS
thrombin 1536 – blocks human thrombin protease activity; alpha-thrombin, Boc-VPR-AMC fluorogenic substrate cleavage; inhibition, % at 5 µM; hit rate 0.26% among 220,000; AID 1046;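 active = inhibition at or above 40%; inactive = inhibition below 40%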
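System: human alpha-thrombin protein; Compound dosing: one concentration per compound, 5 µM, with 0.2% DMSO; Timing: reaction at room temperature; Technique: AMC fluorescence, 355/460 nm; Controls: enzyme without compound as high, wells lacking enzyme as low.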
Large screens that a line does not name were inactive. An excerpt weighted towards active compounds, which were near 1.1% of everything screened.

CCC(=O)N/C(=N/c1nc(C)cc(C)n1)Nc1cccc(OC)c1	thrombin 1536 94
CN1CCN(C(=O)c2cc3c(C(F)(F)F)nn(C)c3s2)CC1	hK5 inh 48
CC(C)(C)c1ccc(NC(=O)COC(=O)C2(C)CC2(Cl)Cl)cc1 (stereo not given)	none
Cc1ccccc1N(C(=O)Cc1cccs1)C(C(=O)NCC1CCCO1)c1cccnc1 (stereo not given)	none
CCn1c(=O)c(C)nn2c3ccccc3nc12	none
O=C(CCCN1C(=O)c2cccc3cccc(c23)C1=O)NCc1cccnc1	FXIIa inh 49.1
Cc1cc(C)n(C(=O)CNc2ccccc2Cl)n1	none
CCOC(=O)c1ccc(NC(=O)COc2ccc(S(=O)(=O)NC(C)C)cc2)cc1	none
CCCNC(=O)C1CC(c2ccc(C(F)(F)F)cc2)=NO1 (stereo not given)	FXIa inh 102
O=C(Nc1ccccc1C(=O)NC(Cc1ccccc1)C(=O)NC1CCCCC1)c1ccccc1 (stereo not given)	none
Cc1c(N=C/C=C2\N(C)c3ccccc3C2(C)C)c(=O)n(-c2ccccc2)n1C	none
Clc1cccc2sc(N3CCCC3)nc12	hK5 inh 108.9
COc1ccccc1C1C=C(c2ccc(Cl)cc2)Nc2nc(NS(C)(=O)=O)nn21 (stereo not given)	none
O=C(COC(=O)CCC(=O)c1cccs1)Nc1ncc(Cl)cc1Cl	none
Cc1ccc(NC(=O)Cc2ccc3c(c2)OCCO3)cc1S(=O)(=O)N1CCCCC1	none
Cc1ccccc1NC(NC(=O)c1cccnc1)C(Cl)(Cl)Cl (stereo not given)	none
Nc1ncnc2nc(SCCN3CCCCC3)[nH]c12	thrombin 1536 76
Clc1cccc2sc(N3CCOCC3)nc12	none (no result: FXIIa inh, FXIa inh, hK5 inh, thrombin 1536)
COc1ccccc1NC(=O)Nc1ccccc1N1CCOCC1	none
COc1cc(C(=O)Nc2cccc(C)c2C)c(Br)c(OC)c1OC	none
Cc1ccc(C(=O)Nc2ccc3c(c2)CCC3)o1	hK5 inh 84.3
CN1C(=O)C(CC(=O)NCC2CCCCC2)SC1=Nc1ccccc1 (stereo not given)	none
CC(C)(C)NC(=O)NC(=O)COC(=O)c1cccc(S(=O)(=O)N2CCCCC2)c1	none
CCOC(=O)N1CCN(CC(O)COc2c(C)cccc2C)CC1 (stereo not given)	none
COC(=O)c1ccccc1NC(=O)C1CC(=O)N(C2CCCCC2)C1 (stereo not given)	hK5 inh 63.5
Nc1nnc(SCC(=O)Nc2ccccc2)s1	none
CCCC/C(O)=N\S(=O)(=O)c1ccc(N=NN(C)C)cc1	hK5 inh 70
CC(=O)Oc1oc(-c2ccccc2)nc1C=Nc1ccc(N(C)C)cc1	none
CCCCN=C1NC(=O)C(CC(=O)NCCc2ccc(OC)cc2)S1 (stereo not given)	none
S=C1NC2=C(C(c3ccc(Br)cc3)N1)N1CCC2CC1 (stereo not given)	hK5 inh 76
Cc1nn(C)cc1CN1CCC(CO)(CCOc2ccccc2)CC1	thrombin 1536 68.4 (no result: hK5 inh)
CC(C)c1ccc(-c2noc(C3CCCN(C(=O)c4ccc(F)cc4F)C3)n2)cc1 (stereo not given)	thrombin 1536 61
CN(Cc1nc(Cc2cccc(F)c2)no1)CC1CCOCC1	none
COc1ccc(C2C=C(c3ccc(Br)cc3)Nc3nc(N4C(=O)CCC4=O)nn32)cc1 (stereo not given)	thrombin 1536 53
Cn1cccc1CC(=O)NNC(=S)Nc1ccc(Cl)cc1	none
O=C(Cc1cccs1)Nc1nnc(Cc2ccc(F)cc2)s1	hK5 inh 77
O=C(N/N=C/c1ccc(O)cc1)/C(=C/c1ccccc1)CCO	none
C=C(C)CNC(=S)N/N=C/c1c(F)cccc1F	none
COc1ccc(/C=C/C(=O)OCC(=O)Nc2ccc(N3CCOCC3)cc2)cc1	hK5 inh 82.4
COc1ccc(NC(=S)N/N=C2\CC(C)(C)Oc3ccc(O)cc32)cc1	none
S=C(NCCCN1CCOCC1)Nc1ccc(Cl)cc1	none
O=C(COC(=O)c1ccc2ccccc2c1)Nc1ncc(C(F)(F)F)cc1Cl	none
NC(=O)/C(=N\OC(=O)c1ccco1)c1nc(-c2ccc(Br)cc2)cs1	FXIIa inh 41, thrombin 1536 78
CCc1ccc(N2CC(C(=O)Nc3ccccc3F)CC2=O)cc1 (stereo not given)	hK5 inh 87.5, thrombin 1536 104.0
NNc1nc2ccc(F)cc2s1	hK5 inh 43
COc1ccccc1C1C=C(c2ccc(Cl)cc2)Nc2nc(N3C(=O)CCC3=O)nn21 (stereo not given)	thrombin 1536 50
NS(=O)(=O)c1ccc(NC(=S)NC(=O)c2ccco2)cc1	none
C=CC#CC1(O)CC(C)N(C)CC1C (stereo not given)	hK5 inh 45.6
COc1ccc(CC(=O)Nc2ccccc2N2CCOCC2)cc1OC	none
S=c1[nH]nc(-c2ccncc2)n1/N=C/C=C/c1ccco1	FXIIa inh 73.6
